Assay results published in ChEMBL document CHEMBL1123879, “Synthesis and antiarrhythmic activity of novel 3-alkyl-1-[omega-[4-[(alkylsulfonyl)amino]phenyl]-omega- hydroxyalkyl]-1H-imidazolium salts and related compounds” (J Med Chem, 1987).

Experiments:
[1] = organism: Canis familiaris; assay: (§1) Concentration that causes 20% increase in ADP95 (action potential duration at 95% repolarization) was determined on isolated canine cardiac Purkinje fibers; assay type: functional, Canis lupus familiaris, Purkinje fiber
Procedure, shortened: (§2)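 Canine cardiac Purkinje fibres in gassed physiological saline (95% O2–5% CO2, pH 7.35–7.40) at 36 ± 0.5 °C. Paced at 1.0 Hz with 2 ms pulses at twice diastolic threshold. Intracellular microelectrode recording after up to 1 h of stabilisation; 30 min exposure per concentration; one compound per fibre, with vehicle controls. Readout is concentration giving a 20% change in APD95, or maximal APD95 change; log mean with 90% CI when n > 2.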

[2] = organism: Canis familiaris; assay: (§3) Concentration that causes 20% increase in functional refractory period (FRP) was determined on isolated canine ventricular muscle fibers; set-up: species or system Canis lupus familiaris, Muscle tissue
Procedure, shortened: (§4)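 Canine right ventricular papillary muscle strips superfused with O2/CO2-gassed saline at 36 ± 0.5 °C. Bipolar electrogram recording. Stimulated at 4× diastolic threshold (2 ms pulses), equilibrated 60 min. FRP measured at 1000 ms cycle length by S2 after every tenth S1 at shortening intervals. Cumulative concentrations; one compound per strip, with vehicle controls. Readout is concentration giving a 20% FRP change, or maximal change; log mean with 90% CI when n > 2.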

[3] = test system: Canis familiaris; assay: In vivo intraduodenal activity in mongrel dogs was assessed by % change in heart rate (10 mg/kg administered intradermally); assay type: functional, Canis lupus familiaris; conditions: in the assay text read “intraduodenally” for “intradermally”
Procedure, shortened: (§5)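 Healthy dogs (8–20 kg) of either sex, pentobarbital 30 mg/kg iv, ventilated, temperature held at 36 ± 0.5 °C. Compound given intraduodenally as suspension in 0.5% tragacanth. HR, BP and FRP measured at 45 min postdose; second dose if FRP/conduction change below 12%. Active dose means FRP change ≥ 12%; HR and BP given as % change, mean ± SEM.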

[4] = organism: Canis familiaris; assay: Maximum observed change in FRP from control was determined in isolated canine ventricular muscle fibers at a concentration of 100 uM; assay type: functional, Canis lupus familiaris, Muscle tissue; procedure, shortened: as §4
[5] = test system: Canis familiaris; assay: In vivo intraduodenal activity in mongrel dogs was assessed by % change in blood pressure (10 mg/kg administered intradermally); assay type: functional, Canis lupus familiaris, Artery; conditions: in the assay text read “intraduodenally” for “intradermally”; procedure, shortened: as §5
[6] = organism: Canis familiaris; assay: Maximum observed change in ADP95 from control value was determined in isolated canine cardiac uM; assay type: functional, Canis lupus familiaris; procedure, shortened: as §2
[7] = organism: Canis familiaris; assay: as §3; conditions: Canis lupus familiaris; Muscle tissue; procedure, shortened: as §4
[8] = organism: Canis familiaris; assay: as §1; assay type: functional; conditions: Canis lupus familiaris; Purkinje fiber; procedure, shortened: as §2
[9] = Canis lupus familiaris, Muscle tissue

Compound	Activity [1]	Activity [2]	Heart rate [3]	Max delta FRP [4]	Blood pressure [5]	Max delta APD95 [6]	Activity [7]	Max delta FRP [4, 9]	Activity [8]	Max delta APD95 ([6]; Canis lupus familiaris)
CCCCCCC[n+]1ccn(CC(O)c2ccc(NS(C)(=O)=O)cc2)c1.O=P([O-])(O)O (stereo not drawn)	2.8 µM	9 µM	-10%	24%	6%	50%				
CC[n+]1ccn(CC(=O)c2ccc(NS(C)(=O)=O)cc2)c1.[Cl-]	49.4 µM	28.2 µM		26%		26%				
C[n+]1ccn(CC(O)c2ccc(NS(C)(=O)=O)cc2)c1 (stereo not drawn)	0.6 µM	8.7 µM		24%		55%				
C[n+]1ccn(C[C@@H](O)c2ccc(NS(C)(=O)=O)cc2)c1.[Cl-]	0.7 µM	7.5 µM		31%		74%				
C[n+]1ccn(CCCc2ccc(NS(C)(=O)=O)cc2)c1.O=P([O-])(O)O	7.2 µM			13%		47%	Not recorded			
C[n+]1ccn(CCC(=O)c2ccc(NS(C)(=O)=O)cc2)c1.[Cl-]	38.3 µM	17.8 µM	-2%	29%	6%	26%				
C[n+]1ccn(CC(=O)c2ccccc2)c1.[Br-]	69 µM						Not recorded	Minimal effects		
Cc1n(CC(=O)c2ccc(NS(C)(=O)=O)cc2)cc[n+]1C.[Cl-]	24.8 µM	14.7 µM		32%		33%				
CCS(=O)(=O)Nc1ccc(C(=O)Cn2cc[n+](C)c2)cc1.[Cl-]	29 µM	40 µM		26%		33%				
CC(C)[n+]1ccn(CC(O)c2ccc(NS(C)(=O)=O)cc2)c1 (stereo not drawn)							Not recorded		Not recorded	Minimal effects
C[n+]1ccn(C[C@H](O)c2ccc(NS(C)(=O)=O)cc2)c1.[Cl-]	0.3 µM	14 µM		25%		58%				
C[n+]1ccn(CC(O)c2ccc(NS(=O)(=O)C(F)(F)F)cc2)c1 (stereo not drawn)							Not recorded	Minimal effects	Not recorded	Minimal effects
CC(C)[n+]1ccn(CC(=O)c2ccc(NS(C)(=O)=O)cc2)c1.[Cl-]				14%			Not recorded		Not recorded	Minimal effects
C[n+]1ccn(CC(=O)c2ccc(NS(=O)(=O)C(F)(F)F)cc2)c1							Not recorded	Minimal effects	Not recorded	Minimal effects
CC[n+]1ccn(CC(O)c2ccc(NS(C)(=O)=O)cc2)c1.[Cl-] (stereo not drawn)	6.2 µM	28.2 µM		26%		65%				
C[n+]1ccn(CCC(O)c2ccc(NS(C)(=O)=O)cc2)c1.[Cl-] (stereo not drawn)		100 µM		20%					Not recorded	Minimal effects
C[n+]1ccn(CC(O)c2ccccc2)c1.[Br-] (stereo not drawn)		50 µM		22%		12%			Not recorded	
Cc1c(C)[n+](C)c(C)n1CC(=O)c1ccc(NS(C)(=O)=O)cc1.[Cl-]		15.8 µM		26%					Not recorded	Minimal effects
CCS(=O)(=O)Nc1ccc(C(O)Cn2cc[n+](C)c2)cc1.[Cl-] (stereo not drawn)	30 µM	14.5 µM		27%		27%				
